The values below come from ChEMBL document CHEMBL1134348, “Novel glucocorticoid antedrugs possessing a 17beta-(gamma-lactone) ring” (J Med Chem, 2001).

Data set [1] is described as follows: % stability in human plasma after 10 minutes. It counts as ADME, organism-based. The settings on record: plasma, read-out: Stability. The method, boiled down:
(§1)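 Pooled heparinized plasma from 4 volunteers was incubated at 37 °C with test compound at a final concentration of 30 ug/mL, with DMSO-only controls. The reaction was stopped with 2 M citric acid at 10 and 60 min, with a zero-time sample. Supernatants were analysed by reversed-phase HPLC at 240 nm against an internal standard, in duplicate, and reported as % compound remaining.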

Data set [2] in a line: % stability in human plasma after 60 minutes. Format: ADME, organism-based. Conditions: plasma, read-out: Stability. Put shortly:
as §1

A short description of data set [3]: % stability in krebs buffer after 60 minutes. It counts as physicochemical. Conditions: Krebs buffer; read-out: Stability. The method, boiled down: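 Test compound, at a final concentration of 30 ug/mL, was spiked into Krebs buffer at 37 °C for 60 min, then quenched with 2 M citric acid. Supernatant was analysed by reversed-phase HPLC with UV detection at 240 nm and an internal standard, in duplicate. The read-out was % compound remaining.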

Data set [4] can be described thus: half life in human plasma. It counts as ADME, organism-based. Put shortly: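 Pooled heparinised plasma from 4 volunteers, stored at −20 °C; compound spiked to final 30 ug/mL at 37 °C. Half-life taken from additional time points in this incubation; reaction stopped with 2 M citric acid, samples frozen overnight and centrifuged. Supernatant analysed by reverse-phase HPLC with UV at 240 nm, internal standard dexamethasone or hydrocortisone; duplicates.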

Data set [5] has as its system Rattus norvegicus. Nature of the data set: Inhibition of rat ear edema as percentage change in mean weight (44.05+/-1.18 mg) from control group of 55.67+/-1.22 mg at 100 ug dose. Format: functional.
The test system of data set [6] is Rattus norvegicus. Nature of the data set: Inhibition of rat ear edema as percentage change in mean weight (50.65 +/- 1.18 mg) from control group of 55.67+/-1.22 mg at 25 ug dose. It counts as functional.
Data set [7] concerns Rattus norvegicus. Put plainly: Inhibition of rat ear edema as percentage change in mean weight (54.86 +/- 1.35 mg) from control group of 55.67+/-1.22 mg at 6.25 ug dose. Format: functional.
Data set [8] concerns Rattus norvegicus. Put plainly: Inhibition of rat ear edema as percentage change in mean weight (56.03 +/- 1.41 mg) from control group of 55.67+/-1.22 mg at 1.56 ug dose. Format: functional.
Data set [9] concerns Rattus norvegicus. Put plainly: Inhibition of rat ear edema as percentage change in mean weight (64.86+/-2.70 mg) from control group of 72.25+/-2.24 mg at 0.06 microg dose. Format: functional.
Data set [10] deals with Rattus norvegicus. Put plainly: Inhibition of rat ear edema as percentage change in mean weight (39.79+/-0.99 mg) from control group of 55.67+/-1.22 mg at 1.00 ug dose. Format: functional.
For data set [11], the system named is Rattus norvegicus. Put plainly: Inhibition of rat ear edema as percentage change in mean weight (40.57+/-1.10 mg) from control group of 55.67+/-1.22 mg at 4.00 ug dose. It counts as functional.
Data set [12] has as its system Rattus norvegicus. Put plainly: Inhibition of rat ear edema as percentage change in mean weight (44.39+/-2.26 mg) from control group of 72.25+/-2.24 mg at 4.00 ug dose. It counts as functional.
Data set [13] has as its system Rattus norvegicus. Nature of the data set: Inhibition of rat ear edema as percentage change in mean weight (44.71+/-1.53 mg) from control group of 72.25+/-2.24 mg at 1.00 ug dose. It counts as functional.
Data set [14] concerns Rattus norvegicus. Put plainly: Inhibition of rat ear edema as percentage change in mean weight (45.29+/-1.16 mg) from control group of 55.67+/-1.22 mg at 0.25 ug dose. It counts as functional.
For data set [15], the system named is Rattus norvegicus. Nature of the data set: Inhibition of rat ear edema as percentage change in mean weight (47.21+/-1.49 mg) from control group of 72.25+/-2.24 mg at 0.25 ug dose. It counts as functional.

In the case of `CC1(C)O[C@@H]2CC3C4C[C@H](F)C5=CC(=O)C=C[C@]5(C)[C@@]4(F)[C@@H](O)C[C@]3(C)[C@]2(SC2CCOC2=O)O1` (stereo not given in full), the remaining at 10 min in data set [1] stood at 24%. Further, the remaining at 1 h stood at 0% in data set [2] and 74% in data set [3]. Further, in [4], the half-life is 4 min. Moreover, the Decrease with Rattus norvegicus [5] was 20.9%; in the data set with Rattus norvegicus [6], 9.01%; with Rattus norvegicus [7], 1.46%; in the data set on Rattus norvegicus [8], 0%.

Take `CCC(=O)O[C@]1(C(=O)SCF)[C@H](C)C[C@H]2[C@@H]3C[C@H](F)C4=CC(=O)C=C[C@]4(C)[C@@]3(F)[C@@H](O)C[C@@]21C` [FLUTICASONE PROPIONATE]: the Decrease in the data set with Rattus norvegicus [9] is 10.23%; in the data set on Rattus norvegicus [10], 28.5%; with Rattus norvegicus [11], 27.1%; in the data set with Rattus norvegicus [12] it was 38.6%; with Rattus norvegicus [13] it was 38.1%; with Rattus norvegicus [14] it was 18.6%. The molecule further returned a Decrease in the data set on Rattus norvegicus [15] of 34.7%.
